From ChEMBL document CHEMBL4017497, “Structure-Affinity Relationships and Structure-Kinetics Relationships of Pyrido[2,1-f]purine-2,4-dione Derivatives as Human Adenosine A3 Receptor Antagonists” (J Med Chem, 2017)

Key:
[1] = molecular target: T1, Adenosine receptor A3 (Homo sapiens) (UniProt P0DMS8); assay: (§1) Displacement of [3H]PSB-11 from human adenosine A3 receptor expressed on CHO cell membranes after 2 hrs by scintillation spectrometry
T1 sequence (whole entry): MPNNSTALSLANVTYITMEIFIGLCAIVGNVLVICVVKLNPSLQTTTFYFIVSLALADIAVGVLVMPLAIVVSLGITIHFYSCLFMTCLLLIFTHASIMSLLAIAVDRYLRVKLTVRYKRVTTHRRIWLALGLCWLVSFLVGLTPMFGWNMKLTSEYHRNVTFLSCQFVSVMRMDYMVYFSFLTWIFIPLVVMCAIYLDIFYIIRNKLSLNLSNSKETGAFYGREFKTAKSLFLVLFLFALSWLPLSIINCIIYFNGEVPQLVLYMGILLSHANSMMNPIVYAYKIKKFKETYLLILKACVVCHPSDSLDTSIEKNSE

Adenosine receptor A3 [2] = molecular target: T2, Adenosine receptor A3 (Homo sapiens, UniProt P0DMS8); assay: as §1
T2 sequence (P0DMS8 whole entry): T1 sequence (whole entry)

[3] = molecular target: T1, Adenosine receptor A3 (Homo sapiens); assay: Displacement of [3H]PSB-11 from human adenosine A3 receptor expressed on CHO cell membranes assessed as kinetic rate index at IC50 measured after 240 mins by scintillation spectrometry
Outline: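 Dual-point competition association at 10 °C. […] Specific binding read at 20 min (t1) and 240 min (t2); KRI derived from these two time points. n = 2 or 3.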

[4] = molecular target: T1, Adenosine receptor A3 (Homo sapiens); assay: Displacement of [3H]PSB-11 from human adenosine A3 receptor expressed on CHO cell membranes assessed as association rate constant after 120 mins by scintillation spectrometry
[5] = molecular target: T1, Adenosine receptor A3 (Homo sapiens); assay: Displacement of [3H]PSB-11 from human adenosine A3 receptor expressed on CHO cell membranes assessed as dissociation rate constant after 120 mins by scintillation spectrometry
Adenosine receptor A3 [6] = molecular target: T2, Adenosine receptor A3; assay: Antagonist activity at human adenosine A3 receptor expressed in CHO cell membranes assessed as inhibition of 2-Cl-IB-MECA-induced [35S]GTPgammaS binding measured after 30 mins; format: functional; conditions: read-out: pA2 (converted)
Outline: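 CHOhA3 membranes (15 μg) in 50 mM Tris-HCl, 5 mM MgCl2, 1 mM EDTA, 0.05% BSA, 1 mM DTT, pH 7.4, with 1 μM GDP and 5 μg saponin. […] 2-Cl-IB-MECA 0.1 nM–10 μM with ~0.3 nM [35S]GTPγS, 30 min at 25 °C. Filtration. Schild analysis from EC50 shifts gives pA2 and slope.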

Adenosine receptor A3 [7] = molecular target: T2, Adenosine receptor A3; assay: Antagonist activity at human adenosine A3 receptor expressed in CHO cell membranes assessed as inhibition of 2-Cl-IB-MECA-induced [35S]GTPgammaS binding preincubated with or without for 60 mins followed by addition of 2-Cl-IB-MECA and [35S]GTPgammaS measured after 30 mins; format: functional; conditions: read-out: pA2 (converted)

| Compound | inhibition [1] | Ki (Adenosine receptor A3 [2]) [nM] | Activity index [3] | K [4] | K [5] | Kb (Adenosine receptor A3 [6]) [nM] | Kb (Adenosine receptor A3 [7]) [nM] |
| --- | --- | --- | --- | --- | --- | --- | --- |
| COc1cccc(Cn2c(=O)n(CC3CC3)c(=O)c3c2nc2cc(OC)ccn23)c1 | Dose-dependent effect | 0.38 | 2.24 | 4.8 ×10⁵ /M/s | 4.7 ×10⁻⁵ /s | 1.26 | – |
| CCc1ccc(Cn2c(=O)n(CC3CC3)c(=O)c3c2nc2cc(OC)ccn23)cc1 | Dose-dependent effect | 0.71 | 0.81 | – | – | – | – |
| COc1ccn2c(c1)nc1c2c(=O)n(CC2CC2)c(=O)n1Cc1cccc(Cl)c1 | Dose-dependent effect | 4.9 | 0.89 | 8.2 ×10⁵ /M/s | 4.7 ×10⁻⁴ /s | – | – |
| COc1ccn2c(c1)nc1c2c(=O)n(CC2CC2)c(=O)n1Cc1ccc(C)cc1 | Dose-dependent effect | – | – | – | – | – | – |
| COc1ccn2c(c1)nc1c2c(=O)n(CC2CC2)c(=O)n1Cc1ccc(Br)cc1 | Dose-dependent effect | 1.2 | 1.19 | – | – | – | – |
| COc1ccn2c(c1)nc1c2c(=O)n(CC2CC2)c(=O)n1Cc1cccc(C)c1 | Dose-dependent effect | 1.5 | 1.18 | – | – | – | – |
| COc1ccn2c(c1)nc1c2c(=O)n(CC2CC2)c(=O)n1Cc1ccc(Cl)cc1 | Dose-dependent effect | 1.2 | 1.11 | 3 ×10⁶ /M/s | 8.2 ×10⁻⁴ /s | – | – |
| COc1ccc(Cn2c(=O)n(CC3CC3)c(=O)c3c2nc2cc(OC)ccn23)cc1 | Dose-dependent effect | 1.4 | 1.39 | 4.8 ×10⁵ /M/s | 7.8 ×10⁻⁵ /s | – | – |
| CCCCCCn1c(=O)c2c(nc3cc(OC)ccn32)n(Cc2ccccc2)c1=O | Dose-dependent effect | 2.8 | 2.18 | 2.3 ×10⁵ /M/s | 8.2 ×10⁻⁵ /s | – | – |
| COc1ccn2c(c1)nc1c2c(=O)[nH]c(=O)n1Cc1ccccc1 | Dose-dependent effect | 108 | 0.38 | 5.3 ×10⁵ /M/s | 1.4 ×10⁻² /s | 63.1 | 158 |
| CCCCCCCn1c(=O)c2c(nc3cc(OC)ccn32)n(Cc2ccccc2)c1=O | Dose-dependent effect | 6.8 | 4.06 | 4.2 ×10⁵ /M/s | 6.2 ×10⁻⁵ /s | – | – |
| COc1ccn2c(c1)nc1c2c(=O)n(CC2CC2)c(=O)n1CCc1ccccc1 | Dose-dependent effect | 7.7 | 1.09 | – | – | – | – |
| COc1ccn2c(c1)nc1c2c(=O)n(CC2CC2)c(=O)n1Cc1ccc(Cl)c(Cl)c1 | Dose-dependent effect | 5.3 | 3.12 | 1 ×10⁵ /M/s | 5.3 ×10⁻⁵ /s | – | – |

More lines, now with the values ahead:

| inhibition [1] | Ki (Adenosine receptor A3 [2]) [nM] | Activity index [3] | K [4] | K [5] | Kb (Adenosine receptor A3 [6]) [nM] | Kb (Adenosine receptor A3 [7]) [nM] | Compound |
| --- | --- | --- | --- | --- | --- | --- | --- |
| Dose-dependent effect | 2.7 | 1.36 | – | – | – | – | COc1ccn2c(c1)nc1c2c(=O)n(C[Si](C)(C)C)c(=O)n1Cc1ccccc1 |
| Dose-dependent effect | 3.5 | 1.39 | – | – | – | – | COc1ccn2c(c1)nc1c2c(=O)n(CCC(C)C)c(=O)n1Cc1ccccc1 |
| Dose-dependent effect | 81 | 1.04 | – | – | – | – | COc1ccn2c(c1)nc1c2c(=O)n(CCCO)c(=O)n1Cc1ccccc1 |
| Dose-dependent effect | 5.9 | 0.72 | – | – | – | – | C=CCn1c(=O)c2c(nc3cc(OC)ccn32)n(Cc2ccccc2)c1=O |
| Dose-dependent effect | 1.2 | 1.64 | 7.8 ×10⁵ /M/s | 2 ×10⁻⁴ /s | – | – | COc1ccn2c(c1)nc1c2c(=O)n(CC(C)C)c(=O)n1Cc1ccccc1 |
| Dose-dependent effect | 8 | 0.95 | – | – | – | – | COc1ccn2c(c1)nc1c2c(=O)n(CCC(C)(C)C)c(=O)n1Cc1ccccc1 |
| Dose-dependent effect | 1 | 2.68 | 2.8 ×10⁶ /M/s | 6 ×10⁻⁵ /s | – | – | COc1ccn2c(c1)nc1c2c(=O)n(CC2CC2)c(=O)n1Cc1ccccc1 |
| Dose-dependent effect | 1.5 | 1.29 | – | – | – | – | CCCCn1c(=O)c2c(nc3cc(OC)ccn32)n(Cc2ccccc2)c1=O |
| Dose-dependent effect | 10.7 | 0.8 | – | – | – | – | CCn1c(=O)c2c(nc3cc(OC)ccn32)n(Cc2ccccc2)c1=O |
| Dose-dependent effect | 4.3 | 1.2 | – | – | – | – | C#CCn1c(=O)c2c(nc3cc(OC)ccn32)n(Cc2ccccc2)c1=O |
| Dose-dependent effect | 2.7 | 1.48 | – | – | – | – | COc1ccn2c(c1)nc1c2c(=O)n(CC2CCC2)c(=O)n1Cc1ccccc1 |
| Dose-dependent effect | 3.5 | 1.11 | 1.1 ×10⁶ /M/s | 6 ×10⁻⁴ /s | – | – | CCCCCn1c(=O)c2c(nc3cc(OC)ccn32)n(Cc2ccccc2)c1=O |
| Dose-dependent effect | 20.8 | 0.54 | – | – | – | – | COc1ccn2c(c1)nc1c2c(=O)n(C)c(=O)n1Cc1ccccc1 |
| Dose-dependent effect | 3.2 | 0.99 | 8.5 ×10⁵ /M/s | 3.2 ×10⁻⁴ /s | – | – | CCCn1c(=O)c2c(nc3cc(OC)ccn32)n(Cc2ccccc2)c1=O |
| Dose-dependent effect | 3.5 | 1.73 | 5.5 ×10⁵ /M/s | 1.1 ×10⁻⁴ /s | – | – | COc1ccn2c(c1)nc1c2c(=O)n(CC(C)(C)C)c(=O)n1Cc1ccccc1 |
| Dose-dependent effect | 1.4 | 1.23 | – | – | – | – | C=CCCn1c(=O)c2c(nc3cc(OC)ccn32)n(Cc2ccccc2)c1=O |
| Dose-dependent effect | 23 | 0.7 | 4.3 ×10⁵ /M/s | 6.3 ×10⁻⁴ /s | – | – | COCCn1c(=O)c2c(nc3cc(OC)ccn32)n(Cc2ccccc2)c1=O |
